Series [1] addresses T1, Inhibitor of nuclear factor kappa-B kinase subunit beta (Homo sapiens, UniProt O14920).
T1 sequence (O14920 whole entry): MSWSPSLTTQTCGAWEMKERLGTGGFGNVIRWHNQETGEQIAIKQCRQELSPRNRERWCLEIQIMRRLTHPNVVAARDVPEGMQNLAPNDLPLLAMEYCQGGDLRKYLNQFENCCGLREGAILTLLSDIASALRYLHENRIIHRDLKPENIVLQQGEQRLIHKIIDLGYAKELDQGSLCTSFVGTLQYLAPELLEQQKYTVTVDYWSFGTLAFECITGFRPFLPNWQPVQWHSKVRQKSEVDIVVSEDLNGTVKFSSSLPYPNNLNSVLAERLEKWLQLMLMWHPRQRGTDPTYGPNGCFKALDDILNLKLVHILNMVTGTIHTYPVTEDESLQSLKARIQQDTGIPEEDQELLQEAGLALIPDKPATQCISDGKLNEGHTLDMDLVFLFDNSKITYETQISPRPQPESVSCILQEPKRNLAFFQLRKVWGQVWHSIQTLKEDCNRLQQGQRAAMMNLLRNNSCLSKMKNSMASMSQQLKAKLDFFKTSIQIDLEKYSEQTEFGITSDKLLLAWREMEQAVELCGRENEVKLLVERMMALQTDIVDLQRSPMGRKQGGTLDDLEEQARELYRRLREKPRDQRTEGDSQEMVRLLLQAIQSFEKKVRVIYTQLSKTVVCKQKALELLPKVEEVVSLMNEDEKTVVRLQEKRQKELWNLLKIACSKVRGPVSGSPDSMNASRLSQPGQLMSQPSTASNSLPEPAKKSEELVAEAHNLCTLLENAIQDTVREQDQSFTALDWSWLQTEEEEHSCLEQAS
In words: Allosteric inhibition of IKKbeta (unknown origin) using 5FAM-GRHDSGLDSMK-NH2 as substrate pretreated for 10 mins followed measured after 2 hrs by TR-FRET assay. Put shortly:
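Enzyme: 0.5 µg/mL IKK2, in 10 mM Tris-HCl pH 7.2, 10 mM MgCl2, 0.05% NaN3, 1 mM DTT, 0.01% Tween-20. Compound at 10 µM pre-incubated 10 min, then 1 µM 5-FAM IκBα peptide and 3 µM ATP added. Reaction 2 h at room temperature. IMAP binding reagent/terbium detection mix added 15 h before reading. TR-FRET read with 340 nm excitation, emission 495/520 nm. Percent inhibition or IC50 derived.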
(In general: Time-resolved FRET reads energy transfer from a long-lived donor to a nearby acceptor.)

A short description of series [2]: Metabolic stability in human liver microsomes assessed as half life at 1 uM measured upto 1 hrs by LC-MS/MS analysis. In kind it is ADME, Microsome. Put shortly: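 Pooled human liver microsomes (0.5 mg/mL protein) with 1 µM compound at 37 °C. Reaction stopped at 0, 5, 15, 30 and 60 min and analysed by LC-MS/MS. Amount remaining expressed as % of initial concentration. Mibefradil run as reference.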

The nature of series [3]: Metabolic stability in rat plasma assessed as parent compound remaining at 1 uM measured upto 2 hrs by LC-MS/MS analysis. The class given is ADME, cell-free. To be noted: read-out: Stabilty. Put shortly:
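Rat plasma incubated with 1 µM compound at 37 °C for 0, 15, 30, 60 and 120 min. After separation, remaining compound quantified by LC-MS/MS as % remaining.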

Series [4] deals with RAW264.7. In words: Antiinflammatory activity against mouse RAW264.7 cells assessed as reduction in LPS-induced PGE2 level incubated for 1 hr followed by LPS stimulation and measured after 24 hrs by ELISA. The class given is functional, cell-based. The method, boiled down:
(§1)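 RAW 264.7 cells (DMEM, 10% FBS, 37 °C, 5% CO2) plated at 2×10^5 cells/mL and left overnight. Compounds (0.1, 1, 10 µM) or NS-398 given for 1 h, then LPS 10 ng/mL for 24 h. Culture medium assayed by ELISA: competitive colorimetric for PGE2/TNF-α, mouse DuoSet for TNF-α/IL-6. IC50 is the concentration lowering the mediator to 50%.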

The target in series [5] is T1, Inhibitor of nuclear factor kappa-B kinase subunit beta. In words: Allosteric inhibition of IKKbeta (unknown origin) using 5FAM-GRHDSGLDSMK-NH2 as substrate incubated for 10 mins followed by substrate addition and measured after 40 mins by TR-FRET assay. Put shortly:
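Kinetic IMAP TR-FRET run with 0.5 µg/mL IKK2 in 10 mM Tris-HCl pH 7.2, 10 mM MgCl2, 0.05% NaN3, 1 mM DTT, 0.01% Tween-20. Compound (ten doses, 30 to 0.001 µM) pre-incubated with enzyme 10 min, then 1 µM IκBα-derived substrate and 3 µM ATP added. Room temperature. Reactions run 0, 20, 40 or 60 min. Ten-point curves fitted by nonlinear regression.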

Series [6] deals with RAW264.7. Nature of the series: Antiinflammatory activity against mouse RAW264.7 cells assessed as reduction in LPS-induced IL-6 level incubated for 1 hr followed by LPS stimulation and measured after 24 hrs by ELISA. The class given is functional, cell-based. The method, boiled down:
as §1

Series [7] is described as follows: Cytotoxicity against non-stimulated mouse RAW264.7 cells upto 10 uM after 24 hrs by MTT assay. To be noted: raw264.7, 24 h. In general terms: Formazan colour is commonly taken as a measure of viable cells.
The target in series [8] is T2, Inhibitor of nuclear factor kappa-B kinase subunit beta (Homo sapiens) (UniProt O14920).
T2 sequence (whole entry): T1 sequence (O14920 whole entry)
Nature of the series: Allosteric inhibition of IKKbeta (unknown origin) at 0.001 to 30 uM using 5FAM-GRHDSGLDSMK-NH2 as substrate incubated for 10 mins followed by substrate addition and measured after 60 mins by TR-FRET assay relative to control. The following applies: filed as negative allosteric modulator, dose 0.001-30 µM, time 70.0 min. The method, boiled down: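 IKK2 (0.5 µg/mL) in 10 mM Tris-HCl pH 7.2, 10 mM MgCl2, 0.05% NaN3, 1 mM DTT, 0.01% Tween-20, room temperature. Compound (30 to 0.001 µM, ten roughly three-fold dilutions) preincubated 10 min with enzyme. Reaction started with 1 µM 5FAM-IκBα peptide and 3 µM ATP, run 0, 20, 40 or 60 min. IMAP binding reagent/terbium donor detection, TR-FRET read at 495/520 nm. Kobs fitted against concentration by nonlinear regression.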

The subject of series [9] is RAW264.7. In words: Cytotoxicity against mouse RAW264.7 cells assessed as reduction in cell viability incubated for 24 hrs in presence of LPS by MTT assay. In kind it is cell-based. The following applies: RAW264.7, 24 h. The method, boiled down:
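MTT viability in RAW 264.7 cells seeded at 1×10^5 cells/mL and incubated overnight. Compounds added with or without LPS (1 µg/mL) for 24 h. MTT for 4 h at 37 °C, formazan dissolved in DMSO, absorbance read at 540 nm. IC80 is the concentration reducing viability to 80% with LPS.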

Series [10] concerns RAW264.7. In words: Antiinflammatory activity against mouse RAW264.7 cells assessed as reduction in LPS-induced PGE2 production at 10 uM incubated for 1 hr followed by LPS stimulation and measured after 24 hrs by ELISA (reference value: 33.64 ng/ml). The class given is functional. The following applies: time 25 hrs. Put shortly:
as §1
On the technique in general: In an ELISA, binding on a coated surface is turned into a signal by an enzyme label.

The subject of series [11] is RAW264.7. Nature of the series: Antiinflammatory activity against mouse RAW264.7 cells assessed as reduction in LPS-induced NO level incubated for 1 hr followed by LPS stimulation and measured after 24 hrs by Griess reagent based assay. In kind it is functional, cell-based. Put shortly: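 RAW 264.7 cells in 24-well plates received compounds (0.1, 1, 10 µM) or L-NIL 40 µM positive control, then LPS 1 µg/mL for 24 h. Nitrite in the medium measured by Griess reaction as an NO surrogate. Values referenced to levels before and after LPS stimulation.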

By IC50 is commonly meant the concentration that gives 50% inhibition. Usually half-life stands for how long it takes for the measured level to halve. In general, inhibition refers to the relative decrease from the control value, in per cent. As a reminder, the IC80 is the concentration at which the effect reaches the 80% level. With `CN1CCN(CCCOc2ccc(N3C(=O)S/C(=C\c4ccc(Oc5ccc(C#N)cc5)cc4)C3=O)cc2)CC1`, the half-inhibitory concentration (IC50) in series [1] is 0.2 µM; in series [4], 9.83 µM; in [5], 0.251 µM; in [6], > 10 µM; in series [11], > 10 µM. Also, the half-life at 1 µM in series [2] stood at 20 min. For the same molecule, in [3], the remaining at 2 h, 1 µM was found to be 73.6%. Also, the Activity entry in series [7] is “Non-Toxic”; in series [10] it was 16.53 ng/mL. The inhibition in series [8] was -0.38%. The IC80 in series [9] was > 10 µM.
For the molecule `CN1CCN(CCCCCOc2cccc(N3C(=O)S/C(=C\c4ccc(Oc5ccc([N+](=O)[O-])cc5)cc4)C3=O)c2)CC1`, the IC50 was 0.22 µM in series [1]; > 10 µM in series [4]; 0.219 µM in series [5]; > 10 µM in series [6]; > 10 µM in series [11]. Moreover, the half-life at 1 µM in series [2] is 60 min. Moreover, the remaining at 2 h, 1 µM in series [3] was determined as 83.3%. The values for the Activity entry in series [7] and in series [10] were “Non-Toxic” and 19.04 ng/mL, respectively. In [8], the inhibition was -3.88%. Besides, the IC80 in series [9] was > 10 µM.
